Bioassay records: PubChem BioAssay, several laboratories
Rows were chosen to be rich in hits. Some 4.8% of all compounds tested hit in one or more screens of this group.
Mot1-301 SUMO: yeast Mot1-301 growth rescue at high temperature, primary screen, SUMOylation pathway inhibitor project, S. cerevisiae, ATP luminescence, 38.5C. growth rescue, % at 18.8 µM. S. cerevisiae Mot1-301 growth rescue; percent above DMSO median, 100 means doubled. 320,000 compounds, 1% hits;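 active means every valid replicate shows activation above 250% relative to neutral control wells; inactive means the rest, any valid replicate at or below 250%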
WT yeast gro inh: growth inhibition of WT strain, primary screen, mitochondrial fusion inhibitor project, WT and mutant strains, chemical genetic | mitochondrial fusion phenotypic screen | inhibition, % at 10 µM | 190,000 compounds, 2.1% hits | AID 1362, 2008; in the data active means inhibition above about 58%; tested in S. cerevisiae
Beta apoptosis: inhibitors of cytokine-induced beta cell apoptosis, primary screen, luminescence; INS-1E cytokine-induced death, ATP luminescence, 48 h; percent of positive-control rescue, neutral wells zero; protection from apoptosis, % (no concentration beside the values); 300,000 compounds, 0.8% hits; AID 435005, 2010;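 active means Every replicate reaches about 75%, or at least half do and their mean reaches it too, limit read from the data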;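 further: higher means more ATP so stronger rescue from cytokine killing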
T cruzi repl: inhibitors of intracellular T. cruzi growth, primary screen, luminescence, NIH3T3 host cells | T. cruzi beta-gal in NIH3T3, 90 h | inhibition, % (concentration not given with the values) | 300,000 compounds, 1.4% hits | AID 1885, 2009;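 active means mean inhibition across valid replicates above about 55%, limit read from the data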;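 further: signal also drops with host cell toxicity which is not excluded here; higher percent means less beta-gal luminescence so fewer parasites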
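System: mouse NIH/3T3 fibroblasts infected with β-gal-expressing T. cruzi Tulahuen C4 / Input: NIH/3T3 cells, 5,000 per well / Buffer or medium: Low-serum DMEM with 2% FBS / Probe or stimulus: 5000 reporter trypomastigotes per well / Schedule: ≥90 h infection period, 3 h prior cell attachment / Measured by: GalScreen luminescence, 60 min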
Efflux pump inh: inhibitors of Candida efflux pumps in yeast, primary screen, S. cerevisiae, Nile Red, multiplex. AID 485275, 2010. S. cerevisiae Candida pump triplex. 330,000 compounds, 0.44% hits. inhibition, % at 10 µM;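 active means plate passing quality check with inhibition over a set limit, or well fluorescence over plate mean plus 4 SD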;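 further: Nile Red retained in pooled yeast measured as flow cytometry median fluorescence; higher means more Nile Red kept so more efflux inhibition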
CSC inhib: cancer stem cell viability inhibitors, primary screen, luminescence | cancer stem cell-like cells viability | inhibition, % at 7.5 µM | 300,000 compounds, 1.1% hits; in the data active means inhibition above about 75%; tested in HMLE shEcad cells
Of the large screens only hits and unclear results are named; the others gave an inactive call.

Cc1cc(C)cc(NC(=S)NN)c1	none
CCc1ccccc1NC(=S)NCCSc1ccc(Cl)cc1	WT yeast gro inh 81.2
COc1ccc(NC(=O)N2CCCCC2c2cccnc2)cc1 (configuration not stated)	T cruzi repl 66
c1ccc2c(c1)OCC(c1csc3ncnc(N4CCCCC4)c13)O2 (configuration not stated)	none
COCCn1c(C2CCCCC2)nc2sc3ccccc3c(=O)c2c1=O	T cruzi repl 55
COc1ccc2cc3c(N)nn(C(=O)C4CCC(C(C)(C)C)CC4)c3nc2c1 (configuration not stated)	WT yeast gro inh 92
CC(C)CCNc1nc(-c2ccco2)c2c(c1C#N)CCCC2	CSC inhib 79.8
O=C(Nc1nnc(-c2ccc(Cl)cc2)o1)c1nc2ccccc2s1	CSC inhib 99
Cc1cccc(CC(=O)c2c[nH]c3ccccc23)c1	none (no result: WT yeast gro inh)
Cc1ccc(CSc2nnc3c(n2)OC2(Nc4ccccc4-3)C(=O)Nc3ccc(F)cc32)cc1 (configuration not stated)	WT yeast gro inh 70.5
CCOC(=O)C1CCN(CC(O)COCc2cccs2)CC1 (configuration not stated)	none
CN1CCN(CCC(=O)N2c3ccccc3Sc3ccc(C(F)(F)F)cc32)CC1	none
CN(CCCNC(=O)c1cc2c(Cl)nc3ccccc3c2s1)Cc1ccccc1	T cruzi repl 69
COc1ccc(OC)c(NC(=O)CSc2nnc(Cn3nnc4ccccc43)n2C)c1	none
O=C(Nc1ccccc1-c1ccccc1)c1ccc(NC(=O)c2ccco2)cc1	none (no result: Mot1-301 SUMO, WT yeast gro inh)
Oc1ccc(C(=S)N2CCCCC2)cc1	none
Clc1cccc(OCCN2CCOCC2)c1	none
O=C(c1ccccc1O)N1N=C(c2ccccc2)CC1(O)C(F)(F)F (configuration not stated)	none
CCCCNc1c(-c2ccc(-c3cccc(Cl)c3)cc2)nc2ccccn12	Beta apoptosis 110, CSC inhib 97 (no result: WT yeast gro inh)
CC(=O)c1ccccc1OCCOCCOc1ccccc1C(C)=O	Beta apoptosis 108
CCOC(=O)CSc1c(-c2cccs2)[nH]c2ccccc12	WT yeast gro inh 64
O=C(c1ccc(SCc2cccc(Br)c2)c([N+](=O)[O-])c1)N1CCN(c2ccccn2)CC1	T cruzi repl 58
O=C(NCCN1CCOCC1)NC1(C(F)(F)F)Oc2ccc(Cl)cc2O1 (configuration not stated)	CSC inhib inconclusive
N#C/C(=C\c1ccc(N2CCCCC2)c([N+](=O)[O-])c1)c1nn(-c2ccccc2)c(N)c1C#N	T cruzi repl 62.2
CCOc1ccc(N2C(=O)CC(Sc3nc4ccc(OCC)cc4s3)C2=O)cc1 (configuration not stated)	none (no result: WT yeast gro inh)
COc1cc2ccccc2cc1C(=O)Nc1nnc(-c2ccncc2)o1	none (no result: WT yeast gro inh)
CCOC(=O)c1c(NC(=O)CN2CCN(C)CC2)sc(C(=O)Nc2ccccc2)c1C	CSC inhib 79.2
COc1ccccc1NC(=O)COC(=O)c1ccc2ccccc2n1	none (no result: WT yeast gro inh, T cruzi repl)
N#CC(c1ccc(Cl)cc1)(c1ncc(C(F)(F)F)cc1Cl)N1CCOCC1 (configuration not stated)	WT yeast gro inh 70
O=C(C[n+]1cn(C(F)F)c2ccccc21)c1ccc(OC(F)F)cc1	WT yeast gro inh 71.0
Cc1ccc(N=C2SC(C(=O)Nc3ccc(OC(F)(F)F)cc3)C(N)=C2C(=O)Nc2c(C)cc(C)cc2C)cc1 (configuration not stated)	Beta apoptosis 98.9, CSC inhib 106.5 (no result: T cruzi repl)
CN1/C(=C\C(=O)COC(=O)Cn2nnc(-c3ccccc3)n2)C(C)(C)c2ccccc21	Mot1-301 SUMO 267.8
CCOC(=O)c1c(/N=C/N(C)C)sc(C)c1C	none
Cc1ccc(Cc2c[nH]c(=S)s2)cc1	WT yeast gro inh 68.1
N#C/C(=C\Nc1ccccc1O)c1nc2ccccc2o1	WT yeast gro inh 63
O=C(CSc1nnnn1-c1cccc2c1CCCC2)N1CCCC1	none
